tolC growth inh = growth inhibitors of E. coli BW25113 tolC mutant | OD615 | growth inhibition, % at 10 µM (by protocol) | 65,000 tested, 2.2% active | AID 573;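 active = growth inhibition at or above a cutoff equal to the mean over every tested compound plus 3 SD, cut at about 60% in these data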;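 note: growth measured after 20 h incubation at 37 °C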
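Signal: optical density read at 615 nm; Assay system: E. coli ΔtolC::kan strain BW25113; Times: 20 h incubation with compound, 37 °C; Dosing: 10 µM final, single dose.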
PostGolgi yeast = growth inhibition of a yeast mutant, post-Golgi transport screen | post-Golgi transport phenotypic cell assay | inhibition, % at 10 µM | 98,000 tested, 0.9% active | AID 739;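 note: yeast cells grown in 1536-well plates; yeast grown about 18 h at 30C before absorbance read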
Candida biofilm = kills Candida albicans biofilms; C. albicans biofilm + clotrimazole, Alamar Blue; inhibition, % at 6 µM; 85,000 tested, 0.14% active;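 active = inhibition above 20%; inactive = inhibition below 20%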;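 note: preformed 24 hr biofilms exposed to compound for 48 hr; 0% = biofilm without compound and 100% = blank killed by clotrimazole plus chlorhexidine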
PostGolgi ctrl = inhibits growth of the yeast control strain | efflux-deficient yeast background strain, growth absorbance A615, 16 h | inhibition, % at 10 µM | 98,000 tested, 5% active
E coli WT exp = E. coli BW25113 growth inhibition, expanded screen; growth inhibition, % at 100 µM; OD600 absorbance; AID 710; 98,000 tested, 0.15% active;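 active = growth inhibition above about 50% at one test dose, limit read from the data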;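 note: growth measured after 20 h incubation at 37 °C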
PTK2B oligo ant = blocks oligomerization of human Pyk2 in cells. Q293 cells, Pyk2 FERM NanoBiT luminescence; active compounds read low. z-score (the deposit names both 25 µM and 10 µM). 99,000 tested, 0.83% active. AID 1347419;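 active = Z-score of -3 or lower, scaled per plate to the spread of control and sample wells; inactive = z-score above -3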;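 note: negative z-score means lost luminescence so less FERM oligomerization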
Target sequence (Q14289 whole entry, looked up): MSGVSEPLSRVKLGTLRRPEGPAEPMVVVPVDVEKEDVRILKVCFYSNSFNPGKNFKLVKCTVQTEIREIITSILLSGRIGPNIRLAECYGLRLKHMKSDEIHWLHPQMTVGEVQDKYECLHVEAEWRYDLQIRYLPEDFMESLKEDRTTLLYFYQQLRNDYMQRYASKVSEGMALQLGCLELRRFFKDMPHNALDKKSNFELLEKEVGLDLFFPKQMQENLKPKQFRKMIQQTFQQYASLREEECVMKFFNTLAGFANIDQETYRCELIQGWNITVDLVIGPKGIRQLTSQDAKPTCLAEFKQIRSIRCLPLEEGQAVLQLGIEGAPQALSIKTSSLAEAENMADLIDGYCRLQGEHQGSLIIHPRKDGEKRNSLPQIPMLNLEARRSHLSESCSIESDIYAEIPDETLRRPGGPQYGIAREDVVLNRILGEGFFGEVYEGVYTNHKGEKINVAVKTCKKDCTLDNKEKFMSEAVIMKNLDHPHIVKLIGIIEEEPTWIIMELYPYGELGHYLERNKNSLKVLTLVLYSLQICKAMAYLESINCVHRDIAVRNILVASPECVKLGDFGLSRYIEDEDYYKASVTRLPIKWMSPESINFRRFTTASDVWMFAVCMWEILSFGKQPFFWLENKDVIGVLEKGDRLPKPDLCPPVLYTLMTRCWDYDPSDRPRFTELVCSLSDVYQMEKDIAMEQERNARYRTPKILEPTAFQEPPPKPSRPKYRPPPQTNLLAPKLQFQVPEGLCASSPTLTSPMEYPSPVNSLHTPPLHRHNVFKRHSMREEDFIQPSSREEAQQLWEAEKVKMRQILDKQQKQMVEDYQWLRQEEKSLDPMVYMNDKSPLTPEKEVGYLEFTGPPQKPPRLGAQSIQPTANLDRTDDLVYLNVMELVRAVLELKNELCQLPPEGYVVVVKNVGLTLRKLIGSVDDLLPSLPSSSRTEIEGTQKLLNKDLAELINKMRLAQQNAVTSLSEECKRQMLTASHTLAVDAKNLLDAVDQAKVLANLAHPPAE
* = called active by the depositor; / = no result shown. A selection: hits, their analogues and other compounds. The true share with any hit is near 6.5%. Cut-off read from the data, not from the text of the source, unless noted: active = inhibition above about 30%; inactive = the rest.

SMILES | tolC growth inh | PostGolgi yeast | Candida biofilm | PostGolgi ctrl | E coli WT exp | PTK2B oligo ant
Cc1ccc(S(=O)(=O)Cn2nnnc2CN2CCCC3(CCCCC3)C2)cc1 | 75.9* | -2.5 | 6.6 | 23.2 | -13.0 | -0.43
COc1ccc(C2SCC(=O)N2c2c(C)n(C)n(-c3ccccc3)c2=O)cc1 (stereo not drawn) | -12.9 | -5.0 | 9.1 | -7.9 | 3.0 | 0.12
COc1ccc(-n2c(C)c3c(OC)cccc(=O)c3c2C)cc1 | / | -3.5 | / | 34.4* | -2.0 | 0.37
Cc1nc(NC(=O)c2ccccc2)sc1-c1csc(Nc2ccc(F)cc2)n1 | / | 32.6* | / | -3.2 | -16.0 | /
Cc1cc(Oc2ccc(C#N)cc2)nc(NCc2ccccc2)n1 | / | 4.3 | -6.1 | 30.7* | -9.0 | 0.14
CN1CCN(C(=O)c2ccc(COc3ccc(Cl)cc3Cl)cc2)CC1 | 37.8 | -7.7 | 7.2 | 5.8 | 6.0 | -0.91
COc1ccccc1NCc1nnc(SCC(=O)N/N=C/c2ccco2)n1-c1ccc(Cl)cc1Cl | / | -3.0 | / | 24.8 | 7.0 | 0
CCCN(CCC)C(=O)CC(c1ccccc1)c1cc(Br)ccc1O (stereo not drawn) | / | -4.7 | 3.8 | 47.0* | -12.0 | -2.63
O=C1/C(=C\c2ccccn2)SC(=S)N1Nc1ncc(C(F)(F)F)cc1Cl | / | 10.5 | 1.4 | 0.0 | 21.0 | -0.36
O=c1c2ccccc2nc(SCc2nnc(-c3ccccc3Br)o2)n1-c1ccccc1 | 24.2 | -0.9 | 7.0 | 38.6* | -18.0 | -2.08
O=C(/C=C/c1cccc(Cl)c1)c1nc2ccccc2[nH]1 | / | 100.3* | / | 92.7* | 3.0 | -1.43
Cc1nc2ccccc2c(=O)n1NC(=O)c1ccccc1Cl | -17.1 | -6.7 | 12.6 | 4.0 | -6.0 | 0.41
Cc1cc(C)nc(NN2C(=O)/C(=C/c3ccc(O)cc3)SC2=S)n1 | / | -0.8 | / | 2.7 | -19.0 | -3.55*
N#Cc1nc(-c2ccccc2F)oc1NC1CCCCC1 | 16.1 | 2.7 | 0.3 | / | -7.0 | /
Cn1c(=O)n(CCCOc2ccc(Br)cc2)c2ccccc21 | 100.0* | -0.7 | 6.2 | 38.5* | -4.0 | 0.38
CCC1CC(CSc2ncn[nH]2)OC1=O (stereo not drawn) | / | -1.6 | 2.0 | 1.8 | 5.0 | -0.89
CC1(C)C(=O)OC(c2cc(Br)ccc2O)C(C)(C)C1=O (stereo not drawn) | 63.3* | / | 8.3 | / | / | /
O=C(Nc1nnc(-c2ccc(F)cc2)o1)c1ccco1 | 76.9* | / | 2.2 | / | / | /
O=C(Cn1nnc(-c2ccc(S(=O)(=O)N3CCCC3)cc2)n1)NCC1CCCO1 (stereo not drawn) | -4.0 | 33.8* | 17.0 | -2.1 | 3.0 | 2.13
C=CCN1C(=O)C(C)(C)Nc2ccccc21 | -25.6 | -2.7 | 3.1 | -2.6 | 1.0 | -0.71
CN(C)CCNc1oc(-c2ccccc2F)nc1C#N | -7.1 | -6.6 | 5.6 | 6.6 | 11.0 | /
Cc1ccc(-n2nnnc2SCc2nnc(-c3ccccc3Br)o2)cc1 | 50.8 | -5.0 | 4.1 | 56.5* | -16.0 | -0.51
CN(C)S(=O)(=O)c1ccc(NC(=O)c2cc3ccccc3o2)cc1 | 16.6 | -7.3 | / | -0.6 | 12.0 | -0.47
CCCCOc1ccc(S(=O)(=O)Nc2cc(OC)ccc2OC)cc1 | 70.2* | 2.4 | / | 51.3* | -9.0 | -1.73
CCCCOc1ncnc2c1[nH]c1ccc(F)cc12 | 12.7 | 10.0 | 0.1 | 18.2 | 0.0 | -0.79
SMILES | tolC growth inh | PostGolgi yeast | Candida biofilm | PostGolgi ctrl | E coli WT exp | PTK2B oligo ant
O=C(Nc1ccc(Cl)c(Cl)c1)N(CCCN1CCOCC1)Cc1cccs1 | / | 14.7 | 9.7 | 30.6* | 5.0 | /
COc1ccc(-c2n[nH]c3c2C(c2ccc(OC)c(OC)c2)N(c2ccccc2)C3=O)cc1 (stereo not drawn) | / | 5.1 | -4.9 | 11.8 | -7.0 | -3.03*
CC1C/C(=N/N=C2/NC(=O)CS2)CC(C)(C)C1 (stereo not drawn) | / | 3.3 | / | 34.2* | 8.0 | -0.91
CC1CCc2c(sc(NC(=O)c3ccc(-c4ccccc4[N+](=O)[O-])o3)c2C#N)C1 (stereo not drawn) | / | 10.2 | / | -1.0 | -13.0 | -0.46
Cc1cc(C)cc(Oc2ncnc3c2ncn3Cc2c(Cl)cccc2Cl)c1 | / | -1.0 | -2.5 | 34.1* | -2.0 | -0.55
CCc1ccc(OCC(=O)NCCN(C)C)c(Br)c1 | -25.3 | -3.3 | 2.1 | 11.0 | 10.0 | 1.13
Cc1nnc(SC(=O)N2c3ccccc3Sc3ccccc32)s1 | 68.7* | 12.8 | / | 75.0* | -10.0 | -2.56
Cc1cnc(C(=O)OCC(=O)c2csc(N3CCCCC3)n2)cn1 | -2.3 | 12.3 | 7.7 | -1.9 | 28.0 | 1.03
Cc1cccc(NC(=O)c2ccc(N(C)C3CCCCC3)c([N+](=O)[O-])c2)n1 | / | -5.2 | / | 16.3 | -9.0 | -2.35
COc1ccc(NC(=O)Cn2nnc(C(N)=O)c2N)c(OC)c1 | -17.0 | -2.9 | 1.9 | 3.2 | 1.0 | -0.12
CCOc1cccc(SCc2noc(C(=O)NCCOC)c2C(=O)O)c1 | / | 0.3 | / | 33.4* | 2.0 | /
Clc1ccccc1N1CCN(c2ncnc3nc[nH]c23)CC1 | 7.0 | 0.6 | -1.2 | 12.1 | -7.0 | /
CCN(CC)S(=O)(=O)c1ccc(Cl)c(C(=O)Nc2ccc(Cl)cc2[N+](=O)[O-])c1 | / | / | / | / | / | 0.17
Cc1ccc(S(=O)(=O)c2nc(Nc3nccs3)sc2Cl)cc1 | 98.4* | -8.7 | -4.5 | 51.9* | -5.0 | -3.15*
O=c1c2c(n3cnnc3n1-c1ccccc1)-c1ccccc1CC21CCCCC1 | / | 12.5 | / | 19.6 | -2.0 | -0.95
Cn1c(=O)n(CCCOc2ccc(Cl)cc2)c2ccccc21 | 62.4* | 5.3 | 5.7 | 49.1* | 9.0 | -0.03
CCC1CCCCN1C1Sc2ccc(C(=O)OC)cc2NC1=O (stereo not drawn) | 52.5 | 7.9 | / | 40.1* | 8.0 | -0.26
COC(=O)c1cc2sccc2n1CC(=O)Nc1cccc(SC)c1 | 6.9 | 1.6 | -5.5 | 9.7 | -15.0 | -3.56*
COc1ccc(CCCc2nnc(SCC(=O)Nc3nccs3)n2C)cc1C | 3.2 | -9.2 | 5.1 | 45.0* | 1.0 | 0.51
COc1ccc(OC)c(C(=O)N2CCC(C(=O)c3ccc(F)cc3)CC2)c1 | / | / | 6.8 | / | / | 0.07
Cc1ccc(CNC(=O)CSCC(=O)O)cc1 | / | 3.8 | 3.6 | 41.4* | -15.0 | 0.12
CCCn1ncc(OC)c(Cl)c1=O | / | 3.1 | / | 0.4 | -1.0 | 2.3
CN(C)CCNCc1ccccc1OC1CCCC1 | / | 1.6 | 1.6 | 0.5 | 11.0 | 0.89
Cc1cc(Cl)ccc1OCC(=O)NCCCN1CCOCC1 | -2.8 | 4.5 | 7.0 | 9.6 | 4.0 | 0.47
CC(=O)CSc1nc(N)c(C#N)c(-c2cccs2)c1C#N | / | -0.3 | 3.0 | 5.8 | -4.0 | -2.2
CO/N=C(\c1nonc1N)N1CCN(c2ccc(Cl)cc2[N+](=O)[O-])CC1 | / | -7.2 | / | 57.7* | -22.0 | -1.08
CCOCCCNC(=O)C1CCCN1C(=O)NC1CCCCC1 (stereo not drawn) | -2.0 | 6.9 | -2.9 | 1.6 | 2.0 | 1.06
